Shown are actives, neighbours in structure and some others; about 5.9% of the full set was active somewhere.
IDH1 mut inh: IDH1 R132H (human) inhibition. O75874. IDH1 R132H reductase, diaphorase/resazurin fluorescence, 60 min. inhibition, % at 10 µM. 70,000 compounds, 0.18% hits. AID 624101; in the data active = inhibition above about 34%; inconclusive = no clear call, values can overlap the other calls; inactive = below about 11%
Target sequence (O75874 whole entry R132H): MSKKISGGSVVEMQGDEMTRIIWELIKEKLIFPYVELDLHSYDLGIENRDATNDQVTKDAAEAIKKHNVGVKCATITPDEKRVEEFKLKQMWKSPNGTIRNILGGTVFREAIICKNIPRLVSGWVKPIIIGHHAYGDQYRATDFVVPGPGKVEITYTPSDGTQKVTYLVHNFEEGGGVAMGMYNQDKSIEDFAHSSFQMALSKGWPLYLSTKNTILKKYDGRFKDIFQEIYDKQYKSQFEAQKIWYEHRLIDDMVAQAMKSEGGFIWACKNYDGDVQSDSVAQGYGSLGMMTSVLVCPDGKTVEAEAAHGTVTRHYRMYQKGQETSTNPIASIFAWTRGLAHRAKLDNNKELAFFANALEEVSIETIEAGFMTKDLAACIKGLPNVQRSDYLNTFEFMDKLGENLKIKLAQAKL
T cruzi growth-1: inhibitors of T. cruzi proliferation; 77,000 compounds, 5.9% hits; T. cruzi beta-gal in NIH3T3, GalScreen luminescence, 90 h; inhibition, % at 8.34 µM;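 active = mean inhibition above about 93%, with at least 55% of replicates each passing it, limit read from the data, passing the limit was not always enough; inconclusive = only one of those two conditions holds; inactive = neither condition holds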
Pf Dd2 inh: blocks growth of Plasmodium falciparum Dd2 parasites. P. falciparum Dd2 growth, SYBR Green, 72 h; active compounds read low. activity change, % at 10 µM. 94,000 compounds, 2.3% hits; in the data active = activity change below about -80%; inconclusive = no clear call, values can overlap the other calls
GASC1 inh: blocks human GASC-1 (KDM4C) demethylase activity | inhibition, % at 12.5 µM | 96,000 compounds, 0.15% hits | GST-KDM4C 2-372, H3K9me3 peptide, LANCE TR-FRET | AID 720574;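 active = mean replicate inhibition above about 25%, with at least 55% of replicates also reaching it, limit read from the data, passing the limit was not always enough; inconclusive = only one of those two conditions met; inactive = neither condition met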
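System – N-terminal GST-fused human GASC-1 (KDM4C) fragment, residues 2-372 · Input – enzyme final amount 10 nM · Technique – LANCE TR-FRET, Eu antibody, ULight-streptavidin, EDTA, ex 340 nm, em 618/671 nm · Medium – HEPES buffer, pH 7.5, plus ascorbate · Incubation – enzyme reaction 30 min, then detection 60 min, both room temperature · Reagent – H3K9me3 peptide with Fe(II)/2OG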
T cruzi growth-2: inhibitors of T. cruzi proliferation; shares compounds with T cruzi growth-1; T. cruzi beta-gal in NIH3T3, GalScreen luminescence, 90 h; inhibition, % at 8.35 µM; 5,600 compounds, 72% hits; AID 651739;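 active = mean replicate inhibition above about 95% and at least 55% of replicates individually reaching it, limit read from the data; inconclusive = only one of the two criteria is met; inactive = neither criterion is met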
T cruzi growth-3: Trypanosoma cruzi proliferation inhibition; inhibition, % at 2.09 µM; shares compounds with T cruzi growth-1; AID 651740; 5,600 compounds, 21% hits; T. cruzi beta-gal in NIH3T3, GalScreen luminescence, 90 h;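 active = mean inhibition above about 95%, with at least 55% of replicates also reaching it, limit read from the data; inconclusive = meets just one of the two conditions; inactive = meets neither condition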
3T3 cytotox: kills mouse NIH/3T3 fibroblasts; shares compounds with T cruzi growth-1; NIH/3T3 viability, CellTiter-Glo ATP luminescence, 90 h; cytotoxicity (signal decrease), % at 8.35 µM; 5,600 compounds, 14% hits; AID 651742;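 active = mean signal decrease across replicates above about 35% based on untreated-well scatter, with enough replicates individually passing, limit read from the data; inconclusive = no rule stated though some were filed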
3T3 cytotox 2: NIH/3T3 (mouse) viability loss. shares compounds with T cruzi growth-1. NIH/3T3 viability, CellTiter-Glo ATP luminescence, 90 h. inhibition, % at 24.9 µM. 5,600 compounds, 56% hits. AID 651744;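 active = mean loss of cell viability signal at or above a set limit, and enough replicates individually reaching it; inconclusive = meets only the mean limit or only the replicate share; inactive = meets neither condition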
Numbers stand for hits.

For C[C@H]1CN([C@@H](C)CO)C(=O)c2ccccc2-c2ccccc2CO[C@@H]1CN(C)C(=O)Nc1ccnc(N2CCOCC2)c1 the results were IDH1 mut inh inactive, T cruzi growth-1 108, Pf Dd2 inh inactive, GASC1 inh inactive, T cruzi growth-2 101, T cruzi growth-3 inconclusive, 3T3 cytotox inactive and 3T3 cytotox 2 inactive.
Screening C[C@@H]1CC[C@]2(C(=O)O)CC[C@]3(C(=O)O)C(=CCC4[C@@]5(C)CC[C@H](O[C@@H]6O[C@H](C)[C@H](O)[C@H](O)[C@H]6O)C(C)(C)C5CC[C@]43C)C2[C@H]1C (stereo not given in full) returned IDH1 mut inh inactive.
Screening O=C(Nc1ccccc1F)N1CCCCN2[C@H](CO)[C@H](c3ccc(C#Cc4ccccc4)cc3)[C@H]2C1 returned T cruzi growth-1 inactive, Pf Dd2 inh inactive and GASC1 inh inactive.
Screening O=C(CC1CC1)Nc1ccc2c(c1)[C@H]1C[C@@H](CC(=O)N3CCCCC3)O[C@H](CO)[C@H]1O2 returned IDH1 mut inh inactive, T cruzi growth-1 104, Pf Dd2 inh inactive, GASC1 inh inactive, T cruzi growth-2 inconclusive, T cruzi growth-3 inactive, 3T3 cytotox inactive and 3T3 cytotox 2 inactive.
For COc1cc([N+](=O)[O-])cc(CN2CCN(CCO)CC2)c1O the results were IDH1 mut inh inactive.
For C[C@@H]1CCCCO[C@@H](CN(C)S(=O)(=O)c2cccs2)[C@@H](C)CN([C@H](C)CO)C(=O)c2cc(NS(=O)(=O)c3ccc(Cl)cc3)ccc2O1 the results were IDH1 mut inh inactive, T cruzi growth-1 inconclusive, Pf Dd2 inh inactive, GASC1 inh inactive, T cruzi growth-2 106.1, T cruzi growth-3 inactive, 3T3 cytotox inactive and 3T3 cytotox 2 38.5.
Screening C[C@H](CO)N1C[C@H](C)[C@H](CN(C)S(=O)(=O)c2ccc(F)cc2)OCCCC[C@H](C)Oc2ccc(NS(=O)(=O)c3ccc(F)cc3)cc2C1=O returned T cruzi growth-1 119, Pf Dd2 inh inactive, GASC1 inh inactive, T cruzi growth-2 103, T cruzi growth-3 inactive, 3T3 cytotox inactive and 3T3 cytotox 2 inactive.
Screening Cc1ccc(S(=O)(=O)N(C)C[C@H]2Oc3c(NC(=O)c4nc5ccccc5s4)cccc3C(=O)N([C@@H](C)CO)C[C@@H]2C)cc1 returned T cruzi growth-1 115, Pf Dd2 inh inactive, GASC1 inh inactive, T cruzi growth-2 inconclusive, T cruzi growth-3 inactive, 3T3 cytotox inactive and 3T3 cytotox 2 44.
Screening C[C@@H]1CCCCO[C@H](CN(C)S(=O)(=O)c2ccc(Cl)cc2)[C@H](C)CN([C@H](C)CO)C(=O)c2cc(NS(=O)(=O)c3cccs3)ccc2O1 returned T cruzi growth-1 112.3, GASC1 inh inactive, T cruzi growth-2 105.6, T cruzi growth-3 96.3, 3T3 cytotox inactive and 3T3 cytotox 2 inactive.
Screening O=C(C[C@H]1CC[C@H]2[C@@H](COC[C@H](O)CN2Cc2ccccc2)O1)N[C@@H]1CCN(Cc2ccccc2)C1 returned T cruzi growth-1 98, Pf Dd2 inh inactive, GASC1 inh inactive, T cruzi growth-2 99, T cruzi growth-3 inactive, 3T3 cytotox inactive and 3T3 cytotox 2 inactive.
COc1cccc(S(=O)(=O)N(C)C[C@@H]2Oc3ncc(C#CCN(C)C)cc3C(=O)N([C@@H](C)CO)C[C@H]2C)c1 was read as IDH1 mut inh inactive, T cruzi growth-1 103, Pf Dd2 inh inactive, GASC1 inh inactive, T cruzi growth-2 96, T cruzi growth-3 inactive, 3T3 cytotox inactive and 3T3 cytotox 2 inactive.
Cc1cccc(-c2ccc([C@H]3[C@H]4CN(C(=O)c5cccnc5)CCCCN4[C@H]3CO)cc2)c1 was read as T cruzi growth-1 109.3, Pf Dd2 inh inactive, GASC1 inh inactive, T cruzi growth-2 inconclusive, T cruzi growth-3 inactive, 3T3 cytotox inactive and 3T3 cytotox 2 26.5.
For COc1ccc(Cl)cc1NC(=O)CSc1nnc(-c2ccccc2)n1C the results were IDH1 mut inh inactive.
CO[C@H](CN(C)S(=O)(=O)c1ccc(F)cc1)[C@H](C)CN([C@H](C)CO)S(=O)(=O)c1cccc(Cl)c1 was read as IDH1 mut inh inactive, T cruzi growth-1 101.4, Pf Dd2 inh inactive, GASC1 inh inactive, T cruzi growth-2 inactive, 3T3 cytotox inactive and 3T3 cytotox 2 55.3.
`COc1cc(NC(=O)COc2ccc(Br)cc2)ccc1NC(=O)c1cc2ccccc2o1` gave IDH1 mut inh inactive.
Cc1ccc([N+](=O)[O-])cc1S(=O)(=O)NCCOc1ccccc1Cl was read as IDH1 mut inh inactive.
For CC(=O)N1[C@@H]2Cn3c(ccc(/C=C/c4ccccc4)c3=O)[C@H]1[C@@H](C(=O)N(C)C)[C@@H]2CO the results were T cruzi growth-1 active, GASC1 inh inactive, T cruzi growth-2 inactive, T cruzi growth-3 inactive, 3T3 cytotox inactive and 3T3 cytotox 2 inactive.
`COc1ccc(C(=O)Nc2ccc3nc(SCC(=O)N4CCOCC4)sc3c2)cc1OC` gave IDH1 mut inh inactive.
`C[C@@H]1CN([C@@H](C)CO)S(=O)(=O)c2ccc(C#CC3CC3)cc2O[C@@H]1CN(C)C(=O)Cc1ccncc1` gave T cruzi growth-1 inactive, Pf Dd2 inh inactive and GASC1 inh inactive.
CCC(=O)N1CCC2(CC1)CN(Cc1cccc(Cl)c1)[C@@H](CO)c1[nH]c3cc(OC)ccc3c12 was read as Pf Dd2 inh inactive and GASC1 inh inactive.
`COc1cccc(C(=O)Nc2ccc3c(c2)C(=O)N(C)C[C@H](OC)[C@@H](C)CN(CCc2ccccc2)[C@H](C)CO3)c1` gave IDH1 mut inh inactive, T cruzi growth-1 inactive, Pf Dd2 inh inactive and GASC1 inh inactive.
COCC(=O)N1[C@H](C#N)[C@@H](c2ccccc2-c2ccccc2)[C@@H]1CO was read as Pf Dd2 inh inactive and GASC1 inh inactive.
C[C@H]1CN([C@@H](C)CO)S(=O)(=O)c2ccc(C#Cc3ccc(F)cc3)cc2O[C@@H]1CN(C)C(=O)NC1CCCC1 was read as T cruzi growth-1 117, Pf Dd2 inh inactive, GASC1 inh inactive, T cruzi growth-2 101, T cruzi growth-3 inactive, 3T3 cytotox inactive and 3T3 cytotox 2 107.
`O=S(=O)(c1ccc(F)cc1)N1CCCCN2[C@@H](CO)[C@@H](c3ccc(-c4ccccc4F)cc3)[C@@H]2C1` gave T cruzi growth-1 inactive and Pf Dd2 inh inactive.
C[C@H](CO)N1C[C@H](C)[C@H](CN(C)C(=O)Nc2ccc(F)cc2)Oc2c(NC(=O)CCCCCC(=O)Nc3ccccc3N)cccc2C1=O was read as IDH1 mut inh inactive, Pf Dd2 inh inactive and GASC1 inh inactive.

Assay outcomes from PubChem.
